The structures appear in SMILES notation.

Assay [1] concerns HCT-8. Kind of assay: Induction of apoptosis in human HCT8 cells assessed as apoptotic nuclei at 5 uM after 24 hrs by acridine orange/ethidium bromide staining based fluorescence microscopy. It counts as functional. The method, boiled down:
(§1)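 Cells exposed 24 h, with or without 24 h pretreatment with 1-bromoheptane. Cell suspension mixed with acridine orange/ethidium bromide (each 100 in PBS) and spread on slide. 300 cells counted per point by fluorescence microscopy to give % apoptotic cells. Mean ± S.E.M. of three experiments.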

Assay [2] relates to HCT-8. Kind of assay: Cytotoxicity against human HCT8 cells after 72 hrs by MTT assay. It is filed as functional, cell-based. Conditions: HCT-8, 72 h. (In general: Formazan colour is commonly taken as a measure of viable cells.)
Assay [3] concerns SF-295. The experiment in a line: Induction of apoptosis in human SF295 cells assessed as apoptotic nuclei at 5 uM after 24 hrs by acridine orange/ethidium bromide staining based fluorescence microscopy in presence of 1-bromoheptane. It counts as functional. The method, boiled down: as §1
For assay [4], the system named is SF-295. Kind of assay: Cytotoxicity against human SF295 cells after 72 hrs by MTT assay. Conditions: SF-295, 72 h. It counts as functional, cell-based.
The subject of assay [5] is HCT-8. Kind of assay: Induction of apoptosis in human HCT8 cells assessed as apoptotic nuclei at 5 uM after 24 hrs by acridine orange/ethidium bromide staining based fluorescence microscopy in presence of 1-bromoheptane. It is filed as functional. The method, boiled down:
as §1

Assay [6] concerns HL-60. Kind of assay: Induction of apoptosis in human HL60 cells assessed as apoptotic nuclei at 5 uM after 24 hrs by acridine orange/ethidium bromide staining based fluorescence microscopy. It is filed as functional. The method, boiled down: as §1
Assay [7] deals with HL-60. The experiment in a line: Induction of apoptosis in human HL60 cells assessed as apoptotic nuclei at 5 uM after 24 hrs by acridine orange/ethidium bromide staining based fluorescence microscopy in presence of 1-bromoheptane. It is filed as functional. The method, boiled down: as §1
The subject of assay [8] is HL-60. The experiment in a line: Cytotoxicity against human HL60 cells after 72 hrs by MTT assay. It is filed as functional, cell-based. The conditions noted are these: HL-60, 72 h.
Assay [9] has as its system MDA-MB-435. The experiment in a line: Induction of apoptosis in human MDA-MB-435 cells assessed as apoptotic nuclei at 5 uM after 24 hrs by acridine orange/ethidium bromide staining based fluorescence microscopy. It is filed as functional. The method, boiled down: as §1
For assay [10], the system named is MDA-MB-435. Kind of assay: Induction of apoptosis in human MDA-MB-435 cells assessed as apoptotic nuclei at 5 uM after 24 hrs by acridine orange/ethidium bromide staining based fluorescence microscopy in presence of 1-bromoheptane. It counts as functional. The method, boiled down:
as §1

A further assay concerns PBMC. Kind of assay: Cytotoxicity against human PBMC cells after 72 hrs by Alamar Blue assay. It counts as cell-based. A general note: Alamar Blue is a resazurin reagent that responds to reducing activity.
Assay [11] deals with SF-295. Kind of assay: Induction of apoptosis in human SF295 cells assessed as apoptotic nuclei at 5 uM after 24 hrs by acridine orange/ethidium bromide staining based fluorescence microscopy. It is filed as functional. The method, boiled down:
as §1

The subject of assay [12] is MDA-MB-435. Kind of assay: Cytotoxicity against human MDA-MB-435 cells after 72 hrs by MTT assay. It counts as functional, cell-based. The conditions noted are these: MDA-MB-435, 72 h.

The IC50 is the concentration that gives 50% inhibition. `Cc1ccccc1-c1nc2ccc3c(c2[nH]1)C(=O)c1ccccc1C3=O`: the Activity in the assay on HCT-8 [1] is listed as 5.33%; in the assay with SF-295 [3], 13.95%; in the assay on HCT-8 [5] it was 9.17%; in the assay with HL-60 [6] it was 11.47%; with HL-60 [7], 10.75%; with MDA-MB-435 [9], 6.33%. In addition, the Activity with MDA-MB-435 [10] was determined as 10.38%; in the assay on SF-295 [11], 11.85%. Besides, the half-maximal inhibitory concentration (IC50) in the assay with HCT-8 [2], in the assay on SF-295 [4], in the assay with HL-60 [8], in the assay on PBMC and in the assay on MDA-MB-435 [12] was greater than 14.8 µM in each case.
For the molecule `Cc1ccc(-c2nc3ccc4c(c3[nH]2)C(=O)c2ccccc2C4=O)cc1`, the Activity is 8.72% with HCT-8 [1]; 4.17% in the assay on SF-295 [3]; 9.31% in the assay on HCT-8 [5]; 5.27% with HL-60 [6]; 9.62% in the assay with HL-60 [7]; 7.49% in the assay on MDA-MB-435 [9]. Also, the Activity with MDA-MB-435 [10] worked out at 12.27%; with SF-295 [11] it was 5.82%. Further, the IC50 with HCT-8 [2], in the assay on SF-295 [4], with HL-60 [8], in the assay with PBMC and in the assay on MDA-MB-435 [12] was greater than 14.8 µM each time.
Turning to `CCCC1=C(O)C(=O)C2=C(CCCC2)C1=O`, the IC50 is 3.99 µM in the assay with HCT-8 [2]; greater than 22.7 µM in the assay with SF-295 [4]; greater than 22.7 µM in the assay on HL-60 [8]; greater than 22.7 µM in the assay on PBMC; greater than 22.7 µM in the assay with MDA-MB-435 [12].
`O=C1c2ccccc2C(=O)c2c1ccc1nc(-c3ccccc3O)[nH]c21`: the Activity in the assay with HCT-8 [1] is reported as 6.48%; in the assay with SF-295 [3] it was 9.91%; in the assay with HCT-8 [5] it was 4.19%; with HL-60 [6] it was 8.21%; with HL-60 [7] it was 12.59%; in the assay with MDA-MB-435 [9], 7.39%. For the same molecule, the figures for the Activity with MDA-MB-435 [10] and in the assay on SF-295 [11] were 10.04% and 11.73%, respectively. The IC50 was 3.64 µM in the assay with HCT-8 [2]; 3.87 µM with SF-295 [4]; greater than 14.7 µM in the assay with HL-60 [8]; greater than 14.7 µM in the assay with PBMC; greater than 14.7 µM in the assay with MDA-MB-435 [12].
On to `COc1ccc(-c2cn([C@H]3C4=C(OC(C)(C)[C@@H]3Br)c3ccccc3C(=O)C4=O)nn2)cc1`, for which the IC50 with HCT-8 [2] amounted to 3.21 µM; with SF-295 [4], 3.01 µM; in the assay with HL-60 [8] it was 1.88 µM; with PBMC, 2.52 µM; in the assay on MDA-MB-435 [12], 1.92 µM.
With `CC(C)CC1=C(OC2(CC(C)C)C(=O)C(=O)C3=C(CCCC3)C2=O)C(=O)C2=C(CCCC2)C1=O` (stereo unspecified), the IC50 in the assay with HCT-8 [2], in the assay on SF-295 [4], in the assay with HL-60 [8], in the assay on PBMC and with MDA-MB-435 [12] was greater than 10.7 µM in each case.
In the case of `CCCC1=C(OC2(CCC)C(=O)C(=O)c3ccccc3C2=O)C(=O)c2ccccc2C1=O` (stereo unspecified), the IC50 with HCT-8 [2], in the assay on SF-295 [4], in the assay on HL-60 [8], with PBMC and in the assay on MDA-MB-435 [12] was greater than 11.6 µM throughout.
As for `O=C1c2ccccc2C(=O)c2c1ccc1nc(-c3cccc(F)c3)[nH]c21`, the IC50 with HCT-8 [2], with SF-295 [4], in the assay with HL-60 [8], in the assay on PBMC and in the assay on MDA-MB-435 [12] was greater than 14.6 µM in each case.
As for `CC1(C)OC2=C(C(=O)C(=O)c3ccccc32)[C@H](N=[N+]=[N-])[C@H]1Br`, the IC50 stood at 2.42 µM with HCT-8 [2]; 1.93 µM with SF-295 [4]; 1.43 µM with HL-60 [8]; 3.58 µM in the assay with PBMC; 1.54 µM in the assay on MDA-MB-435 [12].
On to `O=C1c2ccccc2C(=O)c2c1ccc1nc(-c3ccccc3F)[nH]c21`, for which the IC50 with HCT-8 [2], in the assay on SF-295 [4], in the assay on HL-60 [8], in the assay on PBMC and in the assay on MDA-MB-435 [12] was greater than 14.6 µM each time.
For `CC(C)CCC1=C(OC2(CCC(C)C)C(=O)C(=O)C3=C(CCCC3)C2=O)C(=O)C2=C(CCCC2)C1=O` (stereo unspecified), the Activity stood at 5.85% with HCT-8 [1]; 12.06% in the assay on SF-295 [3]; 10.33% in the assay on HCT-8 [5]; 10.21% in the assay with HL-60 [6]; 10.62% with HL-60 [7]; 8.38% in the assay with MDA-MB-435 [9]. For the same molecule, the Activity with MDA-MB-435 [10] is 13.72%; in the assay with SF-295 [11], 8.33%. Further, the IC50 with HCT-8 [2], with SF-295 [4], with HL-60 [8], in the assay with PBMC and in the assay with MDA-MB-435 [12] was greater than 10.1 µM each time.
`COc1cc(-c2nc3ccc4c(c3[nH]2)C(=O)c2ccccc2C4=O)ccc1O`: the IC50 with HCT-8 [2], with SF-295 [4], with HL-60 [8], in the assay on PBMC and in the assay on MDA-MB-435 [12] was greater than 13.6 µM in each case.
Take `CC(C)CC1=C(OC2(CC(C)C)C(=O)C(=O)c3ccccc3C2=O)C(=O)c2ccccc2C1=O` (stereo unspecified): the IC50 in the assay on HCT-8 [2], in the assay with SF-295 [4], in the assay with HL-60 [8], in the assay on PBMC and with MDA-MB-435 [12] was greater than 10.9 µM throughout.
Regarding `CC(C)CCC1=C(O)C(=O)c2ccccc2C1=O`, the IC50 in the assay with HCT-8 [2], in the assay on SF-295 [4], in the assay on HL-60 [8], with PBMC and in the assay on MDA-MB-435 [12] was greater than 20.5 µM throughout.
On to `CC1(C)OC2=C(C(=O)C(=O)c3ccccc32)[C@H](n2cc(-c3ccc(Br)cc3)nn2)[C@H]1Br`, for which the half-inhibitory concentration (IC50) in the assay with HCT-8 [2] was 2.24 µM; with SF-295 [4], 2.33 µM; in the assay on HL-60 [8], 1.67 µM; with PBMC it was 4.01 µM; in the assay on MDA-MB-435 [12], 1.99 µM.
For `O=C1c2ccccc2C(=O)c2c1ccc1nc(-c3ccc(F)cc3)[nH]c21`, the IC50 in the assay with HCT-8 [2], with SF-295 [4], in the assay with HL-60 [8], with PBMC and with MDA-MB-435 [12] was greater than 14.6 µM in each case.
In the case of `CC1(C)OC2C(=O)c3ccccc3C(=O)C2[C@@H](N=[N+]=[N-])[C@@H]1Br` (stereo partly specified), the IC50 in the assay with HCT-8 [2] came out at 12.4 µM; in the assay with SF-295 [4], 13.8 µM; with HL-60 [8], 5.68 µM; in the assay with PBMC it was 11.3 µM; in the assay on MDA-MB-435 [12], 3.97 µM.
With `CCCC1=C(O)C(=O)c2ccccc2C1=O`, the half-maximal inhibitory concentration (IC50) in the assay on HCT-8 [2], in the assay on HL-60 [8], with PBMC and with MDA-MB-435 [12] was greater than 23.1 µM in each case.
On to `CC(C)CC1=C(O)C(=O)c2ccccc2C1=O`, for which the IC50 with HCT-8 [2], in the assay with SF-295 [4], in the assay with HL-60 [8], in the assay with PBMC and in the assay on MDA-MB-435 [12] was greater than 21.7 µM throughout.
Consider `CC(C)CC1=C(O)C(=O)C2=C(CCCC2)C1=O`, for which the IC50 in the assay on HCT-8 [2], in the assay on SF-295 [4], in the assay with HL-60 [8], in the assay with PBMC and with MDA-MB-435 [12] was greater than 21.4 µM throughout.
With `CC(C)CCC1=C(O)C(=O)C2=C(CCCC2)C1=O`, the IC50 in the assay with HCT-8 [2], in the assay with SF-295 [4], in the assay with HL-60 [8], in the assay on PBMC and in the assay on MDA-MB-435 [12] was greater than 20.1 µM each time.
In the case of `CC1=C(OC2(C)C(=O)c3ccccc3C2=O)C(=O)c2ccccc2C1=O`, the IC50 in the assay on HCT-8 [2], with SF-295 [4], in the assay with HL-60 [8], with PBMC and in the assay on MDA-MB-435 [12] was greater than 14.4 µM throughout.

Source of the values: ChEMBL document CHEMBL1649387, “Synthesis and evaluation of quinonoid compounds against tumor cell lines” (Eur J Med Chem, 2011).
